Drawing on ChEMBL document CHEMBL4513216, “Probing the Open Global Health Chemical Diversity Library for Multistage-Active Starting Points for Next-Generation Antimalarials” (ACS Infect Dis, 2020), this text covers cytotoxicity for 71 compounds.

This data set can be described thus: Toxicity liver stage against HepG2, at 10uM. Details: test concentration 10 uM, cell line HepG2-A16-CD81EGFP. The format is cell-based. The note with it: human, HepG2-A16-CD81EGFP cells; read-out: INHIBITION
Summed up:
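Uninfected HepG2-A16-CD81EGFP cells, 3 × 10^3 per well, 1536-well, plated on prespotted compound at 10 μM final, parasite-free screening media added to match infected plates; puromycin 10 μM positive, DMSO 0.5% negative; run in parallel with 48 h PbLuc assay at 37 °C, 5% CO2; viability by CellTiter-Glo luminescence, normalized to controls.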

The structures appear in SMILES notation.

Take `CCCc1noc(CCCC(=O)N2CCCC(n3ccnc3C)C2)n1` (stereo unspecified): the cytotoxicity at 10 µM is -2.5%.

Regarding `Cc1noc(C)c1C(=O)N1C[C@@H]2CCCO[C@@H]2[C@H](N(C)C)C1`, the cytotoxicity at 10 µM turned out to be 9.85%.

In the case of `CC(C)N(C)C(=O)C1CSCN1S(=O)(=O)c1cc(Cl)ccc1Cl` (stereo unspecified), the cytotoxicity at 10 µM is -1.57%.

As to `O=S1(=O)C[C@@H]2[C@H](C1)N(Cc1cc(F)cc(F)c1)CCN2CCO`, the cytotoxicity at 10 µM is -2.61%.

Turning to `CC(C)N1CCOCC2(CN(Cc3ccccn3)CCO2)C1` (stereo unspecified), the cytotoxicity at 10 µM stood at 6.46%.

As for `Cc1nc(CN(C)C(=O)NC(C)c2ccc3c(c2)OCCO3)cs1` (stereo unspecified), the cytotoxicity at 10 µM is -4.45%.

For the compound `c1ccc(-c2nnn3c2COC(CNCC2CC2)C3)cc1` (stereo unspecified), the cytotoxicity at 10 µM was -77.8%.

For `CN1CCC(NC(=O)c2cc(Cl)cc(Br)c2O)C1=O` (stereo unspecified), the cytotoxicity at 10 µM was determined as 4.84%.

For the compound `Cc1nc(-c2ccc(F)cc2)nc2c1CCN(C(=O)CN(C)C)CC2`, the cytotoxicity at 10 µM is -1.65%.

For `Cn1cc(NC(=O)c2cccc3cccnc23)ccc1=O`, the cytotoxicity at 10 µM was -4.83%.

As to `CC[C@H]1N(C)CCC[C@]12CCC(=O)N2Cc1ccncc1`, the cytotoxicity at 10 µM is 7.99%.

Take `CC(C)C(C)(CNC(=O)OC(C)(C)C)NC(=O)c1cnccn1` (stereo unspecified): the cytotoxicity at 10 µM was -6.62%.

With `Cc1cccc(N(CC(=O)c2ccccc2)C2=NCCCCC2)c1`, the cytotoxicity at 10 µM was determined as 14.5%.

For the compound `Fc1cccnc1CN1CCCCC1c1ccn2ccnc2n1` (stereo unspecified), the cytotoxicity at 10 µM stood at 0.505%.

Consider `NCC(c1cccnc1)N1CCOCC1` (stereo unspecified), for which the cytotoxicity at 10 µM was found to be 4.32%.

In the case of `COc1ccc([C@@H]2C[C@H](NC(C)=O)C[C@H](Cc3ccccc3)O2)cn1`, the cytotoxicity at 10 µM is 5.46%.

On to `CCOc1cc(C)nc(N2CCN(C(=O)c3cc[nH]n3)CC2)n1`, for which the cytotoxicity at 10 µM was -8.21%.

As for `COc1ccc(CNc2n[nH]c(C)n2)cc1`, the cytotoxicity at 10 µM came out at 1.64%.

As for `COCCOCC(=O)Nc1cccc(CN(C)C(C)=O)c1`, the cytotoxicity at 10 µM is -126%.

As to `CNc1nc(C2CCCCN2C(=O)COC)nc2c1CN(C)CC2` (stereo unspecified), the cytotoxicity at 10 µM is -13.1%.

For the compound `Cc1cc(NC(=O)N(Cc2ccc(C#N)cc2)C(C)C)no1`, the cytotoxicity at 10 µM was -17%.

Take `O=C(CC1=CSC2=NCCCN12)N1CCCCCC1c1ccco1` (stereo unspecified): the cytotoxicity at 10 µM was 10%.

For `CCCn1nnnc1CN1Cc2ccccc2CC1c1nnc(C)o1` (stereo unspecified), the cytotoxicity at 10 µM stood at 9.52%.

For `Cc1cccc(CNc2ccc(C(=O)N3CCC(CO)CC3)cc2)c1`, the cytotoxicity at 10 µM came to 18.9%.

Turning to `CN(C)C(=O)N1CCc2c(nnn2C)C1COCC1CC1` (stereo unspecified), the cytotoxicity at 10 µM was found to be 12.6%.

Consider `COCCNC(=O)[C@@]12CCO[C@@H]1CCN(Cc1ccc(OC)cc1)C2`, for which the cytotoxicity at 10 µM was -77.8%.

`CS(=O)(=O)Nc1ccc(-n2c(CCCO)nc3ccccc32)cn1`: the cytotoxicity at 10 µM is -3.14%.

Take `CC(C)c1cc(C2CCN(C(=O)Cn3cnnn3)CC2)[nH]n1`: the cytotoxicity at 10 µM worked out at 8.04%.

On to `CCC(=O)NC1CCCN(Cc2ccc(-n3ccnc3)cc2)C1` (stereo unspecified), for which the cytotoxicity at 10 µM is -47.8%.

Turning to `OC1(CN2CCCC2)COCCN(c2nccs2)C1` (stereo unspecified), the cytotoxicity at 10 µM is -7.64%.

With `COc1cc(CCNC(=O)NCCC2CCCO2)ccc1C` (stereo unspecified), the cytotoxicity at 10 µM worked out at 9.92%.

As for `CCc1nc2n(n1)CC(NCc1noc(-c3ccc(C)cc3)n1)CC2` (stereo unspecified), the cytotoxicity at 10 µM was -4.26%.

As to `Cc1nn(C)c(N(C)C)c1CNCc1ccc(OCC(N)=O)cc1`, the cytotoxicity at 10 µM is 1.25%.

As to `CN(C)Cc1ccnc(C2CCCN2Cc2ccncc2)n1` (stereo unspecified), the cytotoxicity at 10 µM was found to be 1.36%.

As to `CS(=O)(=O)c1ccc(CC(=O)N2CCN3CCNC(=O)C3C2)cc1` (stereo unspecified), the cytotoxicity at 10 µM is -3.34%.

`O=c1ccc(-n2ccnc2)nn1CCNS(=O)(=O)c1ccc(Cl)s1`: the cytotoxicity at 10 µM is -1.36%.

`O=C(c1cccc(N2CCCC2=O)c1)N1CCCC(n2cccn2)C1` (stereo unspecified): the cytotoxicity at 10 µM was -8.22%.

As to `CC(C)CC(=O)Nc1ccc(Oc2ccsc2C(=O)O)cc1`, the cytotoxicity at 10 µM is 7.66%.

On to `CC(C)Cc1nc(NC(=O)c2cccnc2)n[nH]1`, for which the cytotoxicity at 10 µM was -1.18%.

`CCc1ccc(C2CC(=O)Nc3c2c(=O)n(C)c2ncnn32)cc1` (stereo unspecified): the cytotoxicity at 10 µM came out at 8.16%.

With `O=C(NCCNc1ccc(C(F)(F)F)cn1)c1ccc(Br)cc1F`, the cytotoxicity at 10 µM was determined as 7.15%.

For the compound `CNC(=O)[C@@H]1CN(C(=O)COC)C[C@H]1c1ccnc(N2CCCC2)n1`, the cytotoxicity at 10 µM stood at 2.75%.

Take `Cc1nccc(C(=O)NC(CN2CCCC2=O)c2ccccc2)n1` (stereo unspecified): the cytotoxicity at 10 µM turned out to be 8.01%.

Consider `Cc1nc(C)n(C2CCCN(C(=O)COCc3ccccc3)C2)n1` (stereo unspecified), for which the cytotoxicity at 10 µM is -11%.

`COCCCNC(=O)NCc1nc(C)c(C)o1`: the cytotoxicity at 10 µM was determined as 10.1%.

Regarding `COc1ccc2c(c1)CN(Cc1nc3ccsc3c(=O)[nH]1)CC2`, the cytotoxicity at 10 µM is -4.64%.

Consider `CS(=O)(=O)N1CCOCC2(CN(Cc3ccsc3)CCO2)C1` (stereo unspecified), for which the cytotoxicity at 10 µM was -11.7%.

In the case of `CCNc1cc2c(nn1)CCN(C(=O)c1ccc3c(c1)OCO3)C2`, the cytotoxicity at 10 µM was -13.5%.

For the compound `COCC1CN(Cc2cccnc2OC)Cc2cnn(C)c21` (stereo unspecified), the cytotoxicity at 10 µM turned out to be 2.69%.

As for `CCS(=O)(=O)N1CCC2(COCc3cnc(N4CCOCC4)nc32)C1` (stereo unspecified), the cytotoxicity at 10 µM was -4.92%.

In the case of `Cc1ncc(CN2CCOC(CN(C)c3cccnn3)C2)s1` (stereo unspecified), the cytotoxicity at 10 µM is 2.86%.

For the compound `O=C(NCCNC1CCCCC1)c1cccs1`, the cytotoxicity at 10 µM was -12.7%.

In the case of `Cc1cncc(C2CCCN(C(=O)c3ccc(C)[nH]c3=O)C2)n1` (stereo unspecified), the cytotoxicity at 10 µM was 5.37%.

Turning to `c1nc2n(n1)CC(NCc1nc(-c3ccsc3)no1)CC2` (stereo unspecified), the cytotoxicity at 10 µM is -8.13%.

For the compound `O=C(c1ccccc1OCC1CC1)N1CCCC(n2ccnc2)C1` (stereo unspecified), the cytotoxicity at 10 µM is -1.8%.

For `COCC1CN(S(=O)(=O)N(C)C)Cc2cnn(CC3CCCC3)c21` (stereo unspecified), the cytotoxicity at 10 µM was determined as 12.4%.

As for `COc1ccccc1NCc1cscn1`, the cytotoxicity at 10 µM is -0.358%.

Turning to `Cc1ccc(=O)n(CC2(O)CCN(Cc3ccoc3)CC2)n1`, the cytotoxicity at 10 µM was -24.2%.

On to `CN(C)[C@@H]1CN(Cc2ccoc2)C[C@@H]2CCCO[C@@H]21`, for which the cytotoxicity at 10 µM came to 1.93%.

Consider `CCCc1nnc(C(=O)N(C)Cc2ccc(OC)cc2)o1`, for which the cytotoxicity at 10 µM is 2.64%.

Consider `CN(Cc1cccnc1)[C@@H]1CN(Cc2cnn(C)c2)[C@@H]2CCCO[C@H]12`, for which the cytotoxicity at 10 µM is -2.1%.

For `CCn1cnnc1CCNc1nc(C)cc(C)c1C#N`, the cytotoxicity at 10 µM was determined as 2.56%.

Take `CCS(=O)(=O)N1CCC2(CC(=O)N(c3cccc(C)c3)C2)C1` (stereo unspecified): the cytotoxicity at 10 µM is -7.79%.

On to `COc1ccc(C[C@H]2CN(C3CCOCC3)CC[C@H]2OCC2CC2)cc1`, for which the cytotoxicity at 10 µM was -6.57%.

For the compound `COc1ccc(CN2C[C@@H](CN(C)C)[C@@H](CO)C2)c(Cl)c1OC`, the cytotoxicity at 10 µM was -8.44%.

As to `CC(C)OCc1ccccc1CNC(=O)C(C)S(=O)(=O)C(C)C` (stereo unspecified), the cytotoxicity at 10 µM was -3.92%.

As for `COCC1c2c(cnn2C)CCN1Cc1ccc(F)cc1` (stereo unspecified), the cytotoxicity at 10 µM was -10.6%.

On to `CCC1=N[C@@]2(CC[C@@H]3CN(S(C)(=O)=O)C[C@@H]32)C(=O)N1CC(C)C`, for which the cytotoxicity at 10 µM came out at 2.58%.

On to `COC(=O)CCC(=O)N1CCc2nc(C(=O)N3CCOCC3)sc2CC1`, for which the cytotoxicity at 10 µM was found to be 15.3%.

Regarding `Cc1cc(C)n(CC(=O)N2CCCCC2CCc2cccs2)c(=O)n1` (stereo unspecified), the cytotoxicity at 10 µM came out at 6.93%.

On to `CC(C)(O)CN1CCN(C(=O)c2cccc3cccnc23)CC1`, for which the cytotoxicity at 10 µM is -10.7%.
